Data reported in ChEMBL document CHEMBL2169850, “3,6-bis(3-alkylguanidino)acridines as DNA-intercalating antitumor agents” (Eur J Med Chem, 2012).
The source made the active and inactive calls. The rule behind the calls is not given here.

How the values were obtained:
HL-60 [1] = experiment: Cell cycle arrest in human HL60 cells assessed as accumulation at G1 phase at 25 uM incubated for 24 hrs by flow cytometry (reference value: 35.96 +/- 1.63%); assay type: functional
HL-60 [2] = experiment: Antiproliferative activity against human HL60 cells assessed as cell number at 5 uM incubated for 24 hrs by Coulter counting method; assay type: functional
Procedure, shortened: (§1)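 HL-60 cells in RPMI with 10% heat-inactivated FCS, antibiotics and amphotericin, 37 °C, 5% CO2, seeded in 60 mm dishes. Compound added at 5, 15 or 25 µM for 24, 48 or 72 h. Absolute cell counts taken by Coulter counter and expressed as percentage of untreated control. Mean ± SD of at least three independent experiments; one-way ANOVA with Tukey test, p < 0.05.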

HL-60 [3] = experiment: Drug uptake in human HL60 cells with necrotic morphology at 50 uM incubated for 18 hrs by fluorescence microscopy; assay type: ADME, cell-based; conditions: hl-60, 18 h
Procedure, shortened: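 HL-60 cells were treated with 50 µM compound for 18 h, washed with PBS, resuspended in HBSS and mounted as native slides. Cells were imaged by inverted fluorescence microscopy at 40×, with excitation 360/40 and emission 470/40. The fluorescence channel was merged with brightfield images.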

Nucleic Acid [4] = experiment: Binding affinity to calf thymus DNA at 11 to 58 uM by LD spectroscopy; assay type: nucleic-acid assay; conditions: Bos taurus
Procedure, shortened: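 Flow LD spectra were recorded in a Couette cell (1 mm path) from 210 to 550 nm at 25 °C in 10 mM Tris. ctDNA was modified by compound at 11–58 × 10^-6 M.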

HL-60 [5] = experiment: Cell cycle arrest in human HL60 cells assessed as accumulation at G1 phase at 5 uM incubated for 24 hrs by flow cytometry (reference value: 35.96 +/- 1.63%); assay type: functional
Nucleic Acid [6] = experiment: Binding affinity to calf thymus DNA by spectrofluorimetric titration assay; assay type: nucleic-acid assay; conditions: Bos taurus
Procedure, shortened: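 Fluorescence titration at 25 °C in 0.01 M Tris, pH 7.4. Compound (9.58 × 10^-6 M) was titrated with ctDNA from 0 to 2.57 × 10^-4 M bp, excited at 384 nm, and emission recorded from 400 to 600 nm. K and n were obtained from McGhee–von Hippel fits of Scatchard data.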

HL-60 [7] = experiment: Antiproliferative activity against human HL60 cells assessed as cell number at 15 uM incubated for 24 hrs by Coulter counting method; assay type: functional; procedure, shortened: as §1
HL-60 [8] = experiment: Antiproliferative activity against human HL60 cells assessed as cell number at 25 uM incubated for 48 hrs by Coulter counting method; assay type: functional; procedure, shortened: as §1
HL-60 [9] = experiment: Cell cycle arrest in human HL60 cells assessed as accumulation at S phase at 25 uM incubated for 48 hrs by flow cytometry (reference value: 45.29 +/- 1.23%); assay type: functional
HL-60 [10] = experiment: Cell cycle arrest in human HL60 cells assessed as accumulation at S phase at 25 uM incubated for 24 hrs by flow cytometry (reference value: 44.41 +/- 0.77%); assay type: functional
HL-60 [11] = experiment: Cell cycle arrest in human HL60 cells assessed as accumulation at G2/M phase at 5 uM incubated for 48 hrs by flow cytometry (reference value: 16.42 +/- 1.03%); assay type: functional
HL-60 [12] = experiment: Antiproliferative activity against human HL60 cells assessed as cell number at 15 uM incubated for 72 hrs by Coulter counting method; assay type: functional; procedure, shortened: as §1
HL-60 [13] = experiment: Cell cycle arrest in human HL60 cells assessed as accumulation at S phase at 15 uM incubated for 72 hrs by flow cytometry (reference value: 40.30 +/- 3.15%); assay type: functional
HL-60 [14] = experiment: Cell cycle arrest in human HL60 cells assessed as accumulation at S phase at 25 uM incubated for 72 hrs by flow cytometry (reference value: 40.30 +/- 3.15%); assay type: functional
Nucleic Acid [15] = experiment: Binding affinity to calf thymus DNA increase in DNA viscosity at 12 to 60 uM by viscosimetric titration assay; assay type: nucleic-acid assay; conditions: Bos taurus
Procedure, shortened: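 Relative viscosity of ctDNA (3.11 × 10^-8 M) with compound at 12–60 × 10^-6 M was measured by automated microviscometry in a 1.6 mm capillary at 25 °C, in 10 mM Tris, pH 7.4. Solution density was also measured.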

Nucleic Acid [16] = experiment: Binding affinity to Escherichia coli pUC19 DNA assessed as reduction in DNA mobility to 5 to 80 uM by EMSA; assay type: nucleic-acid assay
Procedure, shortened: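 Supercoiled pUC19 plasmid incubated with compound at 5, 20, 40, 60 or 80 µM. Native agarose gel electrophoresis run with no ethidium bromide in the gel; band mobility was then read.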

Nucleic Acid [17] = experiment: Binding affinity to calf thymus DNA at 6.5 uM by CD spectroscopy; assay type: nucleic-acid assay; conditions: Bos taurus
Procedure, shortened: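 CD spectra were recorded in 1 mm quartz cuvettes in 0.01 M Tris, pH 7.4, with 6.52 µM compound and ctDNA. Each spectrum is the mean of three scans after buffer background subtraction.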

HL-60 [18] = experiment: Cell cycle arrest in human HL60 cells assessed as accumulation at G2/M phase at 25 uM incubated for 24 hrs by flow cytometry (reference value: 19.62 +/- 0.96%); assay type: functional
HL-60 [19] = experiment: Cell cycle arrest in human HL60 cells assessed as accumulation at S phase at 15 uM incubated for 24 hrs by flow cytometry (reference value: 44.41 +/- 0.77%); assay type: functional
HL-60 [20] = experiment: Cell cycle arrest in human HL60 cells assessed as accumulation at S phase at 5 uM incubated for 24 hrs by flow cytometry (reference value: 44.41 +/- 0.77%); assay type: functional
HL-60 [21] = experiment: Cell cycle arrest in human HL60 cells assessed as accumulation at S phase at 15 uM incubated for 48 hrs by flow cytometry (reference value: 45.29 +/- 1.23%); assay type: functional
HL-60 [22] = experiment: Cell cycle arrest in human HL60 cells assessed as accumulation at G2/M phase at 15 uM incubated for 24 hrs by flow cytometry (reference value: 19.62 +/- 0.96%); assay type: functional
Nucleic Acid [23] = experiment: Binding affinity to calf thymus DNA assessed as melting temperature at 12.4 uM by thermal denaturation study; assay type: nucleic-acid assay; conditions: Bos taurus
Nucleic Acid [24] = experiment: Binding affinity to calf thymus DNA assessed as hypochromacity at 12.8 uM by UV-visible absorption spectroscopy; conditions: Bos taurus
HL-60 [25] = experiment: Cell cycle arrest in human HL60 cells assessed as accumulation at G1 phase at 15 uM incubated for 72 hrs by flow cytometry (reference value: 47.02 +/- 6.19%); assay type: functional
HL-60 [26] = experiment: Induction of caspase-3 activation in human HL60 cells at 5 to 25 uM incubated for 24 to 72 hrs by FACS assay; assay type: functional, cell-based
Procedure, shortened: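 HL-60 cells (RPMI with 10% heat-inactivated FCS, 37 °C, 5% CO2) were seeded in dishes and treated 24, 48 or 72 h. Cells were fixed and permeabilized 20 min on ice, then stained 30 min at RT with FITC anti-active caspase-3 antibody. Read-out was the percentage of positive cells by flow cytometry. Mean ± SD of at least three independent experiments; ANOVA with Tukey.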

HL-60 [27] = experiment: Cell cycle arrest in human HL60 cells assessed as accumulation at G2/M phase at 5 uM incubated for 24 hrs by flow cytometry (reference value: 19.62 +/- 0.96%); assay type: functional
HL-60 [28] = experiment: Antiproliferative activity against human HL60 cells assessed as cell number at 5 uM incubated for 48 hrs by Coulter counting method; assay type: functional; procedure, shortened: as §1

## CCNC(=N)Nc1ccc2cc3ccc(NC(=N)NCC)cc3nc2c1.Cl.Cl.O
HL-60 [1]
  Activity: inactive
HL-60 [2]
  Activity: 71.7%
HL-60 [3]
  Drug uptake: Active
Nucleic Acid [4]
  Activity: Active
HL-60 [5]
  Activity: inactive
Nucleic Acid [6]
  K: 5.26 ×10⁵ /M
HL-60 [7]
  Activity: 78.95%
HL-60 [8]
  Activity: 86.85%
HL-60 [9]
  Activity: inactive
HL-60 [10]
  Activity: inactive
HL-60 [11]
  Activity: inactive
HL-60 [12]
  Activity: 84.97%
HL-60 [13]
  Activity: inactive
HL-60 [14]
  Activity: inactive
Nucleic Acid [15]
  Activity: Active
Nucleic Acid [16]
  Activity: Active
Nucleic Acid [17]
  Activity: Active
HL-60 [18]
  Activity: inactive
HL-60 [19]
  Activity: inactive
HL-60 [20]
  Activity: inactive
HL-60 [21]
  Activity: inactive
HL-60 [22]
  Activity: inactive
Nucleic Acid [23]
  Tm: 84 °C
Nucleic Acid [24]
  Activity: 23%
HL-60 [25]
  Activity: inactive
HL-60 [26]
  Activity: inactive
HL-60 [27]
  Activity: inactive
HL-60 [28]
  Activity: 78.56%

## CCCCCCNC(=N)Nc1ccc2cc3ccc(NC(=N)NCCCCCC)cc3nc2c1.Cl.Cl.O
HL-60 [1]
  Activity: 51.52%
HL-60 [2]
  Activity: 73.7%
HL-60 [3]
  Drug uptake: Active
Nucleic Acid [4]
  Activity: Active
HL-60 [5]
  Activity: 36.31%
Nucleic Acid [6]
  K: 1.25 ×10⁵ /M
HL-60 [7]
  Activity: 74.49%
HL-60 [8]
  Activity: 40.67%
HL-60 [9]
  Activity: 27.77%
HL-60 [10]
  Activity: 38.11%
HL-60 [11]
  Activity: 11.36%
HL-60 [12]
  Activity: 33.13%
HL-60 [13]
  Activity: 23.84%
HL-60 [14]
  Activity: 22.5%
Nucleic Acid [15]
  Activity: Active
Nucleic Acid [16]
  Activity: inactive
Nucleic Acid [17]
  Activity: Active
HL-60 [18]
  Activity: 10.37%
HL-60 [19]
  Activity: 46.58%
HL-60 [20]
  Activity: 47.31%
HL-60 [21]
  Activity: 27.52%
HL-60 [22]
  Activity: 11.65%
Nucleic Acid [23]
  Tm: 89 °C
Nucleic Acid [24]
  Activity: 42%
HL-60 [25]
  Activity: 70.31%
HL-60 [26]
  Activity: Active
HL-60 [27]
  Activity: 16.37%
HL-60 [28]
  Activity: 72.18%
